Reference: ChEMBL document CHEMBL1629563, “Pharmacokinetic and safety evaluation of BILR 355, a second-generation nonnucleoside reverse transcriptase inhibitor, in healthy volunteers” (Antimicrob Agents Chemother, 2008)

Key:
[1] = AUC (0 to infinity) in healthy human at 5 mg, po administered as single dose coadministered with 100 mg of ritonavir; type: ADME, organism-based; parameters: dose 5 mg, time infinity, route oral; settings: plasma
Method in brief: (§1)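 Healthy male volunteers, fasted. Ritonavir 100 mg given 10 h before and again together with single oral BILR 355 in PEG solution. EDTA plasma sampled predose to 144 h. LC-MS/MS assay after protein precipitation. Noncompartmental analysis, AUC by linear up/log down trapezoidal rule; Vss = CL/F·(MRTp.o. − 1/Ka).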

[2] = test system: Homo sapiens; test: Toxicity in healthy human assessed as occurrence of palpitations at 12.5 mg, po administered as single dose relative to control; type: organism-based; settings: in vivo
[3] = test system: Homo sapiens; test: Toxicity in high fat fed healthy human assessed as occurrence of aphthous stomatitis at 50 mg, po administered as single dose coadministered with 100 mg of ritonavir; type: organism-based; settings: in vivo
[4] = test system: Homo sapiens; test: Toxicity in healthy human assessed as occurrence of vomiting at 50 mg, po administered as single dose relative to control; type: organism-based; settings: in vivo
[5] = Apparent oral clearance in healthy human at 87.5 mg, po administered as single dose coadministered with 100 mg of ritonavir; type: ADME, organism-based; settings: in vivo; method in brief: as §1
[6] = Renal clearance in healthy human at 75 mg, po administered as single dose by high-pressure liquid chromatography-tandem mass spectrometry/mass spectrometry method; type: ADME, organism-based, Kidney; settings: in vivo, read-out: CL_renal (converted)
[7] = Apparent oral clearance in high fat fed healthy human at 50 mg, po administered as single dose coadministered with 100 mg of ritonavir; type: ADME, organism-based; settings: in vivo
Method in brief: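 Fed cohort of 6 healthy men given an FDA-type high-fat breakfast (about 150, 250 and 500 to 600 cal from protein, carbohydrate and fat) 30 min before dosing. Ritonavir 100 mg given 10 h earlier and again with the single oral dose in PEG solution. Plasma sampled to 144 h, LC-MS/MS, noncompartmental analysis.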

[8] = test system: Homo sapiens; test: Toxicity in healthy human assessed as occurrence of abdominal pain at 100 mg, po administered as single dose relative to control; type: organism-based, Abdomen; settings: in vivo
[9] = Apparent oral clearance in healthy human at 50 mg, po administered as single dose; type: ADME, organism-based; settings: in vivo
Method in brief: (§2)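 Healthy male volunteers, six active plus two placebo per dose group, single oral dose in PEG solution with 200 ml water after overnight fast; breakfast 60 to 90 min post-dose. EDTA plasma sampled predose to 144 h. Assayed by validated LC-MS/MS after protein precipitation. Noncompartmental analysis, AUC by linear up/log down trapezoidal rule; Vss = CL/F·(MRTp.o. − 1/Ka).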

[10] = test system: Homo sapiens; test: Toxicity in healthy human assessed as occurrence of nausea at 50 mg, po administered as single dose relative to control; type: organism-based; settings: in vivo
[11] = Renal clearance in healthy human at 75 mg, po administered as single dose coadministered with 100 mg of ritonavir by high-pressure liquid chromatography-tandem mass spectrometry/mass spectrometry method; type: ADME, organism-based, Kidney; settings: in vivo, read-out: CL_renal (converted)
[12] = Apparent oral clearance in healthy human at 25 mg, po administered as single dose coadministered with 100 mg of ritonavir; type: ADME, organism-based; settings: in vivo; method in brief: as §1
[13] = Apparent volume of distribution at steady state in healthy human at 5 mg, po administered as single dose; type: ADME, organism-based; settings: in vivo, read-out: Vss/F
Method in brief: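 Single fasting oral dose of BILR 355 in PEG solution with 200 ml tap water, given to healthy males. Standard breakfast came 60-90 min after the dose. EDTA plasma was sampled predose to 144 h, stored below −18°C and assayed by LC-MS/MS after protein precipitation. Noncompartmental analysis gave Vz/F. Vss/F = CL/F·(MRTp.o. − 1/Ka), with Ka from compartmental modelling.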

[14] = Mean residence time in healthy human at 5 mg, po administered as single dose coadministered with 100 mg of ritonavir; type: ADME, organism-based; settings: in vivo
[15] = Drug excretion in healthy human urine assessed as unchanged drug at 50 mg, po administered as single dose by high-pressure liquid chromatography-tandem mass spectrometry/mass spectrometry method; type: ADME, organism-based; settings: read-out: Drug uptake
Method in brief: (§3)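 Urine was collected by weight after one oral dose of BILR 355 in PEG solution in fasted healthy males. Intervals were predose blank, 0-6, 6-24 and 24-72 h, with the bladder voided before each. Aliquots were stored at −20°C and assayed by LC-MS/MS. fe = amount of unchanged drug excreted (Ae) as a percentage of the administered dose.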

[16] = test system: Homo sapiens; test: Toxicity in healthy human assessed as occurrence of headache at 25 mg, po administered as single dose relative to control; type: organism-based; settings: in vivo
[17] = AUC (0 to infinity) in healthy human at 62.5 mg, po administered as single dose coadministered with 100 mg of ritonavir; type: ADME, organism-based; parameters: dose 62.5 mg, time infinity, route oral; settings: plasma; method in brief: as §1
[18] = Renal clearance in healthy human at 5 mg, po administered as single dose coadministered with 100 mg of ritonavir by high-pressure liquid chromatography-tandem mass spectrometry/mass spectrometry method; type: ADME, organism-based, Kidney; settings: in vivo, read-out: CL_renal (converted)
[19] = AUC (0 to last) in healthy human at 5 mg, po administered as single dose; type: ADME, organism-based; parameters: dose 5 mg, time 0 - last, route oral; settings: plasma; method in brief: as §2
[20] = Mean residence time in healthy human at 12.5 mg, po administered as single dose coadministered with 100 mg of ritonavir; type: ADME, organism-based; settings: in vivo
[21] = Cmax in healthy human at 75 mg, po administered as single dose coadministered with 100 mg of ritonavir by high-pressure liquid chromatography-tandem mass spectrometry/mass spectrometry method; type: ADME, organism-based; parameters: dose 75 mg, route oral; settings: in vivo
Method in brief: (§4)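 Healthy male volunteers, fasted overnight, got one oral dose of BILR 355 in PEG solution with 200 ml water. Ritonavir 100 mg was given 10 h before and again with the dose. Plasma was sampled (EDTA) from predose to 144 h and assayed by validated LC-MS/MS. Cmax and Vz/F came from noncompartmental analysis. Vss/F = CL/F·(MRTp.o. − 1/Ka), with Ka from compartmental modelling.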

[22] = Drug excretion in healthy human urine assessed as unchanged drug in healthy human at 12.5 mg, po administered as single dose by high-pressure liquid chromatography-tandem mass spectrometry/mass spectrometry method; type: ADME, organism-based; settings: read-out: Drug uptake; method in brief: as §3
[23] = AUC (0 to infinity) in healthy human at 12.5 mg, po administered as single dose coadministered with 100 mg of ritonavir; type: ADME, organism-based; parameters: dose 12.5 mg, route oral, time infinity; settings: plasma; method in brief: as §1
[24] = AUC (0 to last) in healthy human at 87.5 mg, po administered as single dose coadministered with 100 mg of ritonavir; type: ADME, organism-based; parameters: dose 87.5 mg, route oral, time 0 - last; settings: plasma; method in brief: as §1
[25] = Apparent volume of distribution in terminal phase in healthy human at 75 mg, po administered as single dose coadministered with 100 mg of ritonavir; type: ADME, organism-based; settings: in vivo, read-out: Vz/F; method in brief: as §4
[26] = Drug excretion in healthy human urine assessed as unchanged drug at 50 mg, po administered as single dose coadministered with 100 mg of ritonavir by high-pressure liquid chromatography-tandem mass spectrometry/mass spectrometry method; type: ADME, organism-based; settings: read-out: Drug uptake
Method in brief: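 Ritonavir 100 mg was given 10 h before and with one oral dose of BILR 355 in PEG solution. Urine was collected by weight as predose blank, then 0-6, 6-24 and 24-72 h, stored at −20°C and assayed by LC-MS/MS. fe = unchanged drug excreted (Ae) as a percentage of dose. Line 50: high-fat breakfast 30 min before dosing.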

[27] = Apparent oral clearance in healthy human at 37.5 mg, po administered as single dose coadministered with 100 mg of ritonavir; type: ADME, organism-based; settings: in vivo; method in brief: as §1
[28] = Mean residence time in healthy human at 25 mg, po administered as single dose coadministered with 100 mg of ritonavir; type: ADME, organism-based; settings: in vivo

## CCN1c2ncc(CCOc3cc[n+]([O-])c4ccccc34)cc2C(=O)N(C)c2cccnc21 [BILR 355]
[1]
  AUC(0-inf): 707 ng·h/mL
[2]
  Activity: 0%
[3]
  Activity: 0%
[4]
  Activity: 0%
[5]
  CL/F: 138 mL/min
[6]
  CL renal: 10.2 mL/min
[7]
  CL/F: 104 mL/min
[8]
  Activity: 0%
[9]
  CL/F: 2150 mL/min
[10]
  Activity: 0%
[11]
  CL renal: 5.85 mL/min
[12]
  CL/F: 98 mL/min
[13]
  Vd/F: 1020 L
[14]
  MRT: 24.8 h
[15]
  dose excreted: 0.485%
[16]
  Activity: 16.7%
[17]
  AUC(0-inf): 7630 ng·h/mL
[18]
  CL renal: 6.03 mL/min
[19]
  AUC(0-t): 13.6 ng·h/mL
[20]
  MRT: 24.8 h
[21]
  Cmax: 812 ng/mL
[22]
  dose excreted: 0.212%
[23]
  AUC(0-inf): 1960 ng·h/mL
[24]
  AUC(0-t): 11700 ng·h/mL
[25]
  Vd/F: 108 L
[26]
  dose excreted: 3.58%
[27]
  CL/F: 109 mL/min
[28]
  MRT: 18.1 h
